Results on 41 compounds are retold here after ChEMBL document CHEMBL1129982, “Structure-activity relationships in a series of orally active gamma-hydroxy butenolide endothelin antagonists” (J Med Chem, 1997).

Some results are limits rather than exact numbers.

Assay [1] deals with T1, Endothelin-1 receptor (Homo sapiens, UniProt P25101).
T1 sequence (P25101 whole entry): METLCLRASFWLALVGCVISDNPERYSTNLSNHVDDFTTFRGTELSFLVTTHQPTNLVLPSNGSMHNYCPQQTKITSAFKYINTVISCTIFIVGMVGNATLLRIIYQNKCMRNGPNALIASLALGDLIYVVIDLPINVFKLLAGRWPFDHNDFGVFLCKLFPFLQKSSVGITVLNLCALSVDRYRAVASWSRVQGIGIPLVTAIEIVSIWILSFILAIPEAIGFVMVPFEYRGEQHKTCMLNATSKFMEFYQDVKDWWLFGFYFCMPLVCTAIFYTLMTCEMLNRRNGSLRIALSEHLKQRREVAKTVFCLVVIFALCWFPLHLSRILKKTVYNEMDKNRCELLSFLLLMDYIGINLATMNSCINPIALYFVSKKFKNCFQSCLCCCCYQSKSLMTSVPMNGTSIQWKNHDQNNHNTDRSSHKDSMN
Description: Binding affinity against human cloned endothelin A receptor expressed in LTK-cells. It counts as cell-based. Put shortly:
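Radioligand binding to cloned human ETA (Ltk⁻ cells) and ETB (CHO-K1 cells) receptors. Selectivity expressed as ETB IC50/ETA IC50.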

For assay [2], the target named is T2, Endothelin receptor type B (Homo sapiens, UniProt P24530).
T2 sequence (P24530 whole entry): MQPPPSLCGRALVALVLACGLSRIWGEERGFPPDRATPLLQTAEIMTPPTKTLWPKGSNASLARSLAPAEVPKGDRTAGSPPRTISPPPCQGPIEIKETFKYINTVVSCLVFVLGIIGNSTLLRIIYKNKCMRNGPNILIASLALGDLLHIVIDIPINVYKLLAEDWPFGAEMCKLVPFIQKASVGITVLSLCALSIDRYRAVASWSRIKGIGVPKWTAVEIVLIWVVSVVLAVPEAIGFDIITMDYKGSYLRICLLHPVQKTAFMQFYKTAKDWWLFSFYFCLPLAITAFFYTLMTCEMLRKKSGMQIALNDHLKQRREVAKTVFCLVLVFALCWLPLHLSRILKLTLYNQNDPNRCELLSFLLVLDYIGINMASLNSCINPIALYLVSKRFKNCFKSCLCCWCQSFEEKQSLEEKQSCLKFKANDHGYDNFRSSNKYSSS
Kind of assay: Binding affinity against human cloned Endothelin B receptor expressed in CHO-K1 cells. It counts as cell-based. Put shortly: (§1)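 Radioligand binding to cloned human ETA (Ltk⁻ cells) and ETB (CHO-K1 cells) receptors. […] Selectivity expressed as ETB IC50/ETA IC50.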

Assay [3] has as its target Endothelin receptor, ET-A/ET-B (Homo sapiens) (UniProt P24530+P25101). Description: Selectivity of compound on ET B with respect to ET A receptor. In kind it is protein assay. Put shortly:
as §1

The target of assay [4] is T2, Endothelin receptor type B. Description: Inhibition of Endothelin B receptor mediated (ET-3) release of arachidonic acid from human cloned receptors expressed in CHO-K1 cells. It counts as cell-based. Put shortly: (§2)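 Arachidonic acid release assay. ETA: rabbit renal artery vascular smooth muscle cells stimulated with ET-1. ETB: recombinant human receptors in CHO-K1 cells stimulated with ET-3.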

For assay [5], the system named is Rattus norvegicus. Kind of assay: In vivo effect at 10 mg/kg on MABP in anesthetized ganglionic-blocked rats versus ET-1 (0.3 nmol/kg, iv) baseline. In kind it is functional. Put shortly: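 Rats dosed orally by gavage at 10 mg/kg. Ganglionic blockade with mecamylamine given 15 min later (baseline MABP 80–90 mmHg). ET-1 challenge (0.3 nmol/kg iv) 15 min after that. Reduction of the peak pressor response, about 5 min post ET-1, scored against vehicle-treated controls.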

The target of assay [6] is T2, Endothelin receptor type B. Kind of assay: Inhibition of Endothelin B receptor mediated (ET-3) release of arachidonic acid from human cloned receptors / CHO-K1 cells; In active. In kind it is cell-based. Put shortly:
as §2

On to `O=C1OC(O)(c2ccc(C(=O)O)cc2)C(Cc2ccccc2)=C1c1ccc2c(c1)OCO2` (stereo not drawn), for which the IC50 (usually the concentration that inhibits the measured activity by half) in assay [1] was > 25 µM; in assay [2], > 2.5 µM.

Regarding `COc1ccc(C2(O)OC(=O)C(c3cc(OC)c4c(c3)OCO4)=C2Cc2cc(OC)c(OC)c(OC)c2)cc1` (stereo not drawn), the IC50 in assay [1] was found to be 0.0005 µM; in assay [2], 0.26 µM. In assay [3], the Selectivity came to 520.

Turning to `COc1ccc(C2(O)OC(=O)C(c3ccc4c(c3)OCO4)=C2Cc2ccc(N(C)C)cc2)cc1` (stereo not drawn), the IC50 in assay [1] worked out at 0.028 µM; in assay [2], 1.8 µM.

As to `COc1ccc(C2(O)OC(=O)C(c3ccc4c(c3)OCO4)=C2Cc2ccc3ccccc3c2)cc1` (stereo not drawn), the values for the IC50 in assay [1] and in assay [2] were 0.014 µM and > 2.5 µM, respectively.

In assay [4], `COc1ccc(C(=O)/C(Cc2ccc(NC(C)=O)cc2)=C(\C(=O)O)c2ccc3c(c2)OCO3)cc1` displayed an IC50 of 8.2 µM.

For `COc1ccc(C2OC(=O)C(c3ccc4c(c3)OCO4)=C2Cc2ccccc2)cc1` (stereo not drawn), the IC50 in assay [1] is 0.7 µM; in assay [2] it was > 2.5 µM.

As to `COc1ccc(C2(O)OC(=O)C(c3ccc4c(c3)OCO4)=C2CC2CCCC2)cc1` (stereo not drawn), the IC50 in assay [1] was determined as 0.01 µM; in assay [2], 0.63 µM.

`COc1ccccc1C1(O)OC(=O)C(c2ccc3c(c2)OCO3)=C1Cc1ccccc1` (stereo not drawn): the IC50 in assay [1] is 0.48 µM; in assay [2] it was > 2.5 µM.

Turning to `COc1ccc(C2(O)OC(=O)C(c3ccc4c(c3)OCO4)=C2Cc2ccc3c(c2)OCCO3)cc1` (stereo not drawn), the IC50 in assay [1] came out at 0.0075 µM; in assay [2] it was 1.6 µM.

Regarding `COc1ccc(C2(O)OC(=O)C(c3ccc4c(c3)OCO4)=C2Cc2cccnc2)cc1` (stereo not drawn), the IC50 was 0.04 µM in assay [1] and > 2.5 µM in assay [2].

As for `COc1ccc(C(=O)/C(Cc2ccccc2)=C(\C(=O)[O-])c2ccc3c(c2)OCO3)cc1.C[N+](C)(C)CCO`, in assay [4], the IC50 turned out to be 22 µM. In assay [5], this compound displayed a Pressure response of 80%.

Regarding `COc1ccc(C2(O)OC(=O)C(c3ccc4c(c3)OCO4)=C2Cc2ccccc2)c(OC)c1` (stereo not drawn), the IC50 in assay [1] is 0.013 µM; in assay [2], > 2.5 µM.

As to `CCc1ccc(C2(O)OC(=O)C(c3ccc4c(c3)OCO4)=C2Cc2ccccc2)cc1` (stereo not drawn), the IC50 in assay [1] was 0.63 µM; in assay [2] it was > 2.5 µM.

Regarding `COc1ccc(C2(O)OC(=O)C(c3cc(OC)c(OC)c(OC)c3)=C2Cc2ccccc2)cc1` (stereo not drawn), the IC50 in assay [1] is 1.3 µM; in assay [2] it was 1.6 µM.

Turning to `COc1ccc(C(=O)/C(Cc2cc(OC)c(OC)c(OC)c2)=C(\C(=O)[O-])c2ccc3c(c2)OCO3)cc1C.[Na+]`, the IC50 in assay [4] was 1.9 µM. Further, the Pressor response in assay [5] came to 53%.

As to `COc1ccc(C2(O)OC(=O)C(c3ccc4c(c3)OCO4)=C2Cc2cccc([N+](=O)[O-])c2)cc1` (stereo not drawn), the IC50 in assay [1] was 0.07 µM; in assay [2], > 25 µM.

As to `COC(=O)c1ccc(C2(O)OC(=O)C(c3ccc4c(c3)OCO4)=C2Cc2ccccc2)cc1` (stereo not drawn), the half-inhibitory concentration (IC50) in assay [1] is 0.4 µM; in assay [2] it was > 2.5 µM.

For the compound `CSc1ccc(C2(O)OC(=O)C(c3ccc4c(c3)OCO4)=C2Cc2ccccc2)cc1` (stereo not drawn), the figures for the IC50 in assay [1] and in assay [2] were 0.17 µM and > 2.5 µM, respectively.

On to `CCOc1cc(CC2=C(c3ccc4c(c3)OCO4)C(=O)OC2(O)c2ccc(OC)cc2)cc(OCC)c1OCC` (stereo not drawn), for which the results for the IC50 in assay [1] and in assay [2] were 0.00012 µM and 0.445 µM, respectively. Also, the Selectivity in assay [3] worked out at 3700.

In the case of `COc1ccc(C2(O)OC(=O)C(c3ccc4c(c3)OCO4)=C2Cc2ccc(OC)c(OC)c2OC)cc1` (stereo not drawn), the IC50 in assay [1] was 0.012 µM; in assay [2], 2 µM.

For the compound `COc1ccc(C2(O)OC(=O)C(c3ccc4c(c3)OCO4)=C2Cc2cccc(C(F)(F)F)c2)cc1` (stereo not drawn), the IC50 in assay [1] was 0.043 µM; in assay [2], > 2.5 µM.

In the case of `COc1ccc(C2(O)OC(=O)C(c3ccc4c(c3)OCO4)=C2Cc2ccc(Cl)c(Cl)c2)cc1` (stereo not drawn), the IC50 in assay [1] is 0.15 µM; in assay [2] it was > 2.5 µM.

Regarding `COc1ccc(C2(O)OC(=O)C(c3ccc4c(c3)OCO4)=C2Cc2cccc(OC)c2)cc1` (stereo not drawn), the IC50 is 0.003 µM in assay [1] and 0.26 µM in assay [2].

For the compound `COc1ccc(C2(O)OC(=O)C(c3cc(OC)c4c(c3)OCO4)=C2Cc2ccccc2)cc1` (stereo not drawn), the IC50 in assay [1] is 0.0067 µM; in assay [2], 0.64 µM.

For the compound `COc1ccc(C2(O)OC(=O)C(c3ccc4c(c3)OCO4)=C2Cc2cccc3c2CCc2ccccc2C3=O)cc1` (stereo not drawn), the IC50 is 16 µM in assay [1] and 10 µM in assay [2].

As for `COc1ccc(C2(O)OC(=O)C(c3ccc4c(c3)OCO4)=C2Cc2ccccc2)cc1OC` (stereo not drawn), the values for the IC50 in assay [1] and in assay [2] were 0.011 µM and 18 µM, respectively.

For the compound `COc1ccc(C2(O)OC(=O)C(c3ccc4c(c3)OCO4)=C2Cc2ccc(S(C)(=O)=O)cc2)cc1` (stereo not drawn), the IC50 in assay [1] was 0.004 µM; in assay [2] it was 3 µM.

Turning to `COc1ccc(C2(O)OC(=O)C(c3cccc(OC)c3)=C2Cc2ccccc2)cc1` (stereo not drawn), the IC50 worked out at 0.09 µM in assay [1] and 12 µM in assay [2].

On to `COc1ccc(C2(O)OC(=O)C(c3ccc4c(c3)OCO4)=C2CC2CCCCC2)cc1` (stereo not drawn), for which the figures for the IC50 in assay [1] and in assay [2] were 0.013 µM and 0.225 µM, respectively.

As for `COc1ccc(C2(O)OC(=O)C(c3ccc4c(c3)OCO4)=C2Cc2ccc([N+](=O)[O-])cc2)cc1` (stereo not drawn), the IC50 was found to be 0.8 µM in assay [1] and 17 µM in assay [2].

`COc1ccc(C(=O)/C(Cc2cc(OC)c(OC)c(OC)c2)=C(\C(=O)O)c2cc(OC)c3c(c2)OCO3)cc1C` showed an IC50 in assay [4] of 0.068 µM.

Take `O=C1OC(O)(c2ccc(Cl)cc2)C(Cc2ccccc2)=C1c1ccc2c(c1)OCO2` (stereo not drawn): the figures for the IC50 in assay [2] and in assay [6] were 27 µM and “Not Active”, respectively.

On to `COc1ccc(C(=O)/C(Cc2ccccc2)=C(\C(=O)[O-])c2cc(OC)c3c(c2)OCO3)cc1.[Na+]`, for which the IC50 in assay [4] was found to be 15.7 µM. The same compound registered a Pressor response in assay [5] of 76%.

For `COc1ccc(C2(O)OC(=O)C(c3ccc4c(c3)OCO4)=C2Cc2cc(OC)c3c(c2)OCO3)cc1` (stereo not drawn), the results for the IC50 in assay [1] and in assay [2] were 0.014 µM and 16 µM, respectively.

In the case of `COc1ccc(C2(O)OC(=O)C(c3ccc4c(c3)OCO4)=C2Cc2cccc3ccccc23)cc1` (stereo not drawn), the results for the IC50 in assay [1] and in assay [2] were 0.018 µM and > 2.5 µM, respectively.

For the compound `COc1cccc(C2(O)OC(=O)C(c3ccc4c(c3)OCO4)=C2Cc2ccccc2)c1` (stereo not drawn), the values for the IC50 in assay [1] and in assay [2] were 0.5 µM and 18 µM, respectively.

For the compound `COc1ccc(C2(OC)OC(=O)C(c3ccc4c(c3)OCO4)=C2Cc2ccccc2)cc1` (stereo not drawn), the IC50 in assay [1] was 0.3 µM; in assay [2], > 25 µM.

As for `COc1ccc(C2(O)OC(=O)C(c3ccc4c(c3)OCO4)=C2Cc2cc(OC)c(OC)c(OC)c2)cc1C` (stereo not drawn), the IC50 in assay [1] was found to be 0.0005 µM; in assay [2], 0.24 µM. In assay [3], this compound registered a Selectivity of 480.

In the case of `COc1cc(C2(O)OC(=O)C(c3ccc4c(c3)OCO4)=C2Cc2ccccc2)cc(OC)c1OC` (stereo not drawn), the IC50 was 0.025 µM in assay [1] and 4.5 µM in assay [2].

Turning to `COc1ccc(C2(OC)OC(=O)C(c3ccc4c(c3)OCO4)=C2Cc2cc(OC)c(OC)c(OC)c2)cc1` (stereo not drawn), the results for the IC50 in assay [1] and in assay [2] were 0.6 µM and > 2.5 µM, respectively.

Consider `COc1ccc(C2(O)OC(=O)C(c3ccc4c(c3)OCO4)=C2Cc2nccc3ccccc23)cc1` (stereo not drawn), for which the IC50 is 0.01 µM in assay [1] and 3.2 µM in assay [2].
